Here are results for 5 molecules from ChEMBL document CHEMBL1125082, “Synthesis and antimalarial activity of (+)-deoxoartemisinin” (J Med Chem, 1990).

The term IC50 denotes the concentration that gives 50% inhibition. Low readings indicate higher potency, high ones lower potency.

For experiment [1], the system named is Plasmodium falciparum. Nature of the experiment: In vitro antimalarial activity against chloroquine-resistant Plasmodium falciparum W2 (Indochina). Format: functional, organism-based. In short, it runs like this: (§1)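 Semiautomated microdilution over a 64-fold dilution range, with DMSO stock diluted in medium with 10% plasma. Parasites at 0.5% parasitemia and 1.5% hematocrit, 37°C under 5% O2/5% CO2/90% N2 for 24 h. Tritiated hypoxanthine added for a further 18–20 h and incorporation read by scintillation. IC50 from nonlinear regression of concentration–response curves.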

Experiment [2] deals with Plasmodium falciparum. The experiment can be described thus: In vitro antimalarial activity against mefloquine-resistant Plasmodium falciparum D6 (Sierra Leone). Format: functional, organism-based. The method in brief: as §1
The test system of experiment [3] is Plasmodium berghei. The experiment can be described thus: Antimalarial activity against Plasmodium berghei infected mice (Mus musculus) at 160 mg/kg dose; active in 2 of 5. Type of experiment: functional. In short, it runs like this: (§2)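 Mice infected intraperitoneally on day 0 with 5.98×10^5 P. berghei-parasitized cells. A single subcutaneous dose in peanut oil was given on day 3, at 640, 320, 160, 80, 40 or 20 mg/kg. Blood films were taken on day 6, then every 7 days to day 60. Mice surviving 60 days counted as cured. Activity meant survival over twice that of infected untreated controls.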

In experiment [4] the test system is Plasmodium berghei. Nature of the experiment: Antimalarial activity against Plasmodium berghei infected mice (Mus musculus) at 40 mg/kg dose; n=5. Type of experiment: functional. The method in brief:
as §2

The test system of experiment [5] is Plasmodium berghei. Nature of the experiment: Antimalarial activity against Plasmodium berghei infected mice (Mus musculus) at 640 mg/kg dose; n=5. Format: functional. The method in brief:
as §2

Experiment [6] relates to Plasmodium berghei. The experiment can be described thus: Antimalarial activity against Plasmodium berghei infected mice (Mus musculus) at 20 mg/kg dose; n=5. Format: functional. The method in brief:
as §2

In experiment [7] the test system is Plasmodium berghei. The experiment can be described thus: Antimalarial activity against Plasmodium berghei infected mice (Mus musculus) at 80 mg/kg dose;n=5. Format: functional. The method in brief: as §2
Experiment [8] relates to Plasmodium berghei. Nature of the experiment: Antimalarial activity against Plasmodium berghei infected mice (Mus musculus) at 320 mg/kg dose; active in 2 of 5. Type of experiment: functional. The method in brief: as §2
The subject of experiment [9] is Plasmodium berghei. Nature of the experiment: Antimalarial activity against Plasmodium berghei infected mice (Mus musculus) at 160 mg/kg dose; n=5. Format: functional. The method in brief:
as §2

Experiment [10] concerns Plasmodium berghei. Nature of the experiment: Antimalarial activity against Plasmodium berghei infected mice (Mus musculus) at 320 mg/kg dose; n=5. Format: functional. The method in brief: as §2

Values after ≈ are worked out from the molar mass of the structure shown.

Take `C[C@@H]1CC[C@H]2[C@@H](C)CO[C@@H]3OC4(C)CC[C@@H]1[C@]32O4` (single isomer, unassigned): the IC50 in the experiment with Plasmodium falciparum [1] and in the experiment on Plasmodium falciparum [2] was 250 ng/mL (≈ 991 nM) in each case.

For the molecule `C[C@@H]1CC[C@H]2[C@@H](C)C(O)O[C@@H]3OC4(C)CC[C@@H]1[C@]32OO4` (single isomer, unassigned), the figures for the IC50 in the experiment on Plasmodium falciparum [1] and with Plasmodium falciparum [2] were 0.04 ng/mL (≈ 0.141 nM) and 0.11 ng/mL (≈ 0.387 nM), respectively.

On to `C[C@@H]1CC[C@H]2[C@@H](C)CO[C@@H]3OC4(C)CC[C@@H]1[C@]32OO4` (single isomer, unassigned) [DEOXOARTEMISININ], for which the “No. of mice cured” value came out at 0 in the experiment on Plasmodium berghei [3]; 0 in the experiment on Plasmodium berghei [4]; 5 with Plasmodium berghei [5]; 0 in the experiment with Plasmodium berghei [6]; 0 in the experiment with Plasmodium berghei [7]; 2 in the experiment on Plasmodium berghei [8]. Moreover, the IC50 with Plasmodium falciparum [1] was 0.15 ng/mL (≈ 0.559 nM); in the experiment with Plasmodium falciparum [2], 0.58 ng/mL (≈ 2.16 nM).

As for `C[C@@H]1CC[C@H]2[C@@H](C)C(=O)O[C@@H]3O[C@@]4(C)CC[C@@H]1[C@]32OO4` [ARTEMISININ], the “No. of mice cured” value in the experiment on Plasmodium berghei [4] stood at 0; with Plasmodium berghei [5], 5; in the experiment on Plasmodium berghei [6], 0; in the experiment with Plasmodium berghei [9] it was 0; with Plasmodium berghei [10], 0; in the experiment with Plasmodium berghei [7], 0. Besides, the results for the 50% inhibitory concentration (IC50) with Plasmodium falciparum [1] and in the experiment with Plasmodium falciparum [2] were 1.21 ng/mL (≈ 4.29 nM) and 2.33 ng/mL (≈ 8.25 nM), respectively.

For `CCO[C@H]1O[C@@H]2O[C@@]3(C)CC[C@H]4[C@H](C)CC[C@@H]([C@H]1C)[C@@]24OO3` [ARTEMOTIL], the results for the IC50 in the experiment on Plasmodium falciparum [1] and in the experiment on Plasmodium falciparum [2] were 0.16 ng/mL (≈ 0.512 nM) and 0.87 ng/mL (≈ 2.78 nM), respectively.
